# Active and inactive are the calls of the source. No cut-off for these calls is given here.
# What was measured:
# Staphylococcus aureus [1] = test: Antibacterial activity against methicillin-resistant Staphylococcus aureus BAA-44 assessed as bacterial growth inhibition incubated for 16 hrs by broth microdilution susceptibility test; assay type: functional
# Outline: (§1)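 CLSI broth microdilution with 11 twofold dilutions (0.05–50 μM). Medium was LB for the staphylococci and BHI for VRE 700221. About 10^5 cells per well from a log-phase culture. […] DMSO vehicle up to 0.5% v/v. At least three independent experiments.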
# [2] = system: Staphylococcus epidermidis; test: Antibacterial activity against methicillin-resistant Staphylococcus epidermidis ATCC 35984 assessed as bacterial growth inhibition incubated for 16 hrs by broth microdilution susceptibility test; assay type: functional
# Outline: (§2)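 CLSI broth microdilution with 11 twofold dilutions (0.05–50 μM). About 10^5 cells per well from a log-phase culture. DMSO vehicle up to 0.5% v/v. At least three independent experiments.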
# Enterococcus faecium [3] = test: Antibacterial activity against vancomycin-resistant Enterococcus faecium ATCC 700221 assessed as bacterial growth inhibition incubated for 16 hrs by broth microdilution susceptibility test; assay type: functional; outline: as §1
# Enterococcus faecalis [4] = test: Antibacterial activity against Enterococcus faecalis OG1RF ATCC 47077 assessed as bacterial growth inhibition incubated for 16 hrs by broth microdilution susceptibility test; assay type: functional
# [5] = system: Mycobacterium tuberculosis; test: Antibacterial activity against Mycobacterium tuberculosis H37Ra ATCC 25177 assessed as bacterial growth inhibition incubated for 7 days by absorbance based analysis; assay type: functional; settings: H37Ra ATCC 25177, 168 h, time 7 day
# Outline: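 H37Ra grown 2 weeks in Middlebrook 7H9, then diluted to OD600 0.01. Compounds added in twofold dilutions, final 0.024–50 μM, with 0.5% DMSO and streptomycin as positive control. Incubated 7 days at 37 °C. MIC is the lowest concentration with no growth, with OD600 recorded. At least three independent experiments.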
# [6] = system: Mycobacterium tuberculosis; test: Antibacterial activity against Mycobacterium tuberculosis CDC1551 assessed as bacterial growth inhibition incubated for 5 days by luminescence based analysis; assay type: functional; settings: CDC1551, 120 h, time 5 day
# Outline: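 Bioluminescent Mtb-lux CDC1551 reporter grown in Middlebrook 7H9 with 0.05% Tween 80, 10% OADC and kanamycin to OD600 0.4–0.8, then diluted to OD600 0.02. Added to twofold drug dilutions (0.003–200 μM). Incubated 5 days at 37 °C, 5% CO2. Luminescence read against 1% DMSO and 10 μM rifampicin controls to give % growth inhibition. MIC taken from a modified Gompertz fit.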
# HeLa = test: Cytotoxicity against human HeLa cells assessed as reduction in cell viability incubated for 24 hrs by LDH release assay; assay type: toxicity, cell-based
# Outline: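 HeLa cells in DMEM with 10% FBS, treated at 70–80% confluence with 25, 50 and 100 μM for 24 h. LDH in supernatant measured by 30 min reaction at room temperature, then stop solution and absorbance at 490 nm. Controls: 2% Triton X-100 (maximum), medium only, DMSO vehicle. Three independent experiments.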
# J774 = test: Cytotoxicity against mouse J774 cells assessed as reduction in cell viability […] by Alamar blue assay; assay type: toxicity, cell-based
# HepG2 = test: Cytotoxicity against human HepG2 cells assessed as reduction in cell viability […] by Alamar blue assay; assay type: toxicity, cell-based
# Staphylococcus aureus [7] = test: Bactericidal activity against methicillin-resistant Staphylococcus aureus BAA-1707 planktonic cells assessed as planktonic eradication incubated for 24 hrs followed by incubation for overnight in fresh medium by Calgary biofilm device assay; assay type: functional
# Outline: (§3)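 Calgary biofilm device. Biofilms grown 24 h at 37 °C in TSB with 0.5% glucose, then challenged 24 h with twofold compound dilutions. 20 μL of challenge medium transferred into fresh TSB with 0.5% glucose and incubated overnight at 37 °C. MBC is the concentration with no visible turbidity. At least three independent experiments.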
# Staphylococcus aureus [8] = test: Antibiofilm activity against methicillin-resistant Staphylococcus aureus BAA-1707 biofilms assessed as biofilm eradication incubated for 24 hrs followed by incubation for 24 hrs in fresh medium by Calgary biofilm device assay; assay type: functional
# Outline: (§4)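 Calgary biofilm device. Mid-log culture diluted 1000-fold in TSB with 0.5% glucose; biofilms grown on pegs 24 h at 37 °C. Pegs washed and challenged with twofold compound dilutions for 24 h at 37 °C, then moved to fresh medium for 24 h. MBEC is the lowest concentration leaving wells non-turbid. At least three independent experiments.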
# [9] = system: Staphylococcus epidermidis; test: Bactericidal activity against methicillin-resistant Staphylococcus epidermidis ATCC 35984 planktonic cells assessed as planktonic eradication incubated for 24 hrs followed by incubation for overnight in fresh medium by Calgary biofilm device assay; assay type: functional; outline: as §3
# Enterococcus faecium [10] = test: Bactericidal activity against methicillin-resistant vancomycin-resistant Enterococcus faecium ATCC 700221 planktonic cells assessed as planktonic eradication incubated for 24 hrs followed by incubation for overnight in fresh medium by Calgary biofilm device assay; assay type: functional; outline: as §3
# Enterococcus faecium [11] = test: Antibiofilm activity against methicillin-resistant vancomycin-resistant Enterococcus faecium ATCC 700221 biofilms assessed as biofilm eradication incubated for 24 hrs followed by incubation for 24 hrs in fresh medium by Calgary biofilm device assay; assay type: functional; outline: as §4
# Enterococcus faecalis [12] = test: Antibiofilm activity against Enterococcus faecalis OG1RF ATCC 47077 biofilms assessed as biofilm eradication incubated for 24 hrs followed by incubation for 24 hrs in fresh medium by Calgary biofilm device assay; assay type: functional
# Outline: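 Calgary biofilm device. Biofilms grown 24 h at 37 °C in BHI from mid-log culture diluted 1000-fold. Pegs washed and then challenged 24 h with twofold serial dilutions. Pegs moved to fresh BHI for 24 h recovery. MBEC = lowest concentration leaving no turbidity; at least three independent experiments.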
# Erythrocyte = test: Hemolytic activity against human RBC at 200 uM measured after 1 hr; assay type: toxicity, cell-based
# Outline: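 2% hRBCs exposed to compound at 200 μM final, added from DMSO stock, for 1 h at 37 °C. Supernatant OD read at 405 nm. Hemolysis normalized between DMSO (0%) and Triton X (100%); three independent experiments.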
# [13] = Dissociation constant, pKa of the compound at 125 uM by UV-vis spectrophotometric analysis; assay type: physicochemical
# Outline: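 Compound at 125 μM final in phosphate buffers (KH₂PO₄/Na₂HPO₄) in 1:1 water/methanol, pH 4.07–9.66; ammonium hydroxide added for pH above 9.80. UV-vis scans 200–800 nm to find λmax of phenol and phenolate forms. Absorbance at each λmax plotted against pH.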
# Staphylococcus aureus [14] = test: Antibacterial activity against methicillin-resistant Staphylococcus aureus clinical isolate 1 assessed as bacterial growth inhibition; assay type: functional
# Staphylococcus aureus [15] = test: Antibacterial activity against methicillin-resistant Staphylococcus aureus clinical isolate 2 assessed as bacterial growth inhibition; assay type: functional
# Staphylococcus aureus [16] = test: Antibacterial activity against methicillin-resistant Staphylococcus aureus 129 assessed as bacterial growth inhibition; assay type: functional
# Staphylococcus aureus [17] = test: Antibacterial activity against methicillin-resistant Staphylococcus aureus 147 assessed as bacterial growth inhibition; assay type: functional
# Staphylococcus aureus [18] = test: Antibacterial activity against methicillin-resistant Staphylococcus aureus 138 assessed as bacterial growth inhibition; assay type: functional
# Staphylococcus aureus [19] = test: Antibacterial activity against methicillin-resistant Staphylococcus aureus 156 assessed as bacterial growth inhibition; assay type: functional
# Staphylococcus aureus [20] = test: Antibacterial activity against methicillin-resistant Staphylococcus aureus BAA-1707 assessed as bacterial growth inhibition incubated for 16 hrs by broth microdilution susceptibility test; assay type: functional; outline: as §2
# [21] = system: Staphylococcus epidermidis; test: Antibiofilm activity against methicillin-resistant Staphylococcus epidermidis ATCC 35984 biofilms assessed as biofilm eradication incubated for 24 hrs followed by incubation for 24 hrs in fresh medium by Calgary biofilm device assay; assay type: functional; outline: as §4
# Enterococcus faecalis [22] = test: Bactericidal activity against […] Enterococcus faecalis OG1RF ATCC 47077 planktonic cells assessed as planktonic eradication incubated for 24 hrs followed by incubation for overnight in fresh medium by Calgary biofilm device assay; assay type: functional
# Outline: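 Calgary biofilm device in BHI. Biofilms grown 24 h at 37 °C and challenged 24 h with twofold compound dilutions. Challenge medium subcultured 1:10 into fresh BHI overnight at 37 °C. MBC is the concentration with no turbidity. At least three independent experiments.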
# [23] = Binding affinity to Fe2+ assessed as compound-Fe2+ complex formation by UV-vis spectroscopy
# Staphylococcus aureus [24] = test: Antibiofilm activity against methicillin-resistant Staphylococcus aureus BAA-44 biofilms assessed as biofilm eradication incubated for 24 hrs followed by incubation for 24 hrs in fresh medium by Calgary biofilm device assay; assay type: functional; outline: as §4
Compound,MIC (Staphylococcus aureus [1]) [µM],MIC [2] [µM],MIC (Enterococcus faecium [3]) [µM],MIC (Enterococcus faecalis [4]) [µM],MIC [5] [µM],MIC [6] [µM],IC50 (HeLa) [µM],IC50 (J774) [µM],IC50 (HepG2) [µM],MBC (Staphylococcus aureus [7]) [µM],MBEC (Staphylococcus aureus [8]) [µM],MBC [9] [µM],MBC (Enterococcus faecium [10]) [µM],MBEC (Enterococcus faecium [11]) [µM],MBEC (Enterococcus faecalis [12]) [µM],Activity (Erythrocyte),pKa at 125 µM [13],MIC (Staphylococcus aureus [20]) [µM],MBC (Enterococcus faecalis [22]) [µM],other results
Oc1c(Br)c(Cl)c(Br)c2nc3c(Oc4ccccc4)cccc3nc12,0.1,0.2,0.15,0.78,3.13,3.01,> 100,> 200,> 200,[…],1.56,1.56,0.78,0.39,75,2.6%,,,,
CCSc1c(Br)c(O)c2nc3cccc(C)c3nc2c1Br,0.3,,,0.78,,1.69,,> 100,> 200,50,200,12.5,,3.13,,5.7%,7.88,,,MIC (Staphylococcus aureus [14]): 0.31 µM; MIC (Staphylococcus aureus [15]): 0.31 µM; MIC (Staphylococcus aureus [16]): 0.31 µM; MIC (Staphylococcus aureus [17]): 0.31 µM; MIC (Staphylococcus aureus [18]): 0.31 µM; MIC (Staphylococcus aureus [19]): 0.31 µM
COCCOCCOCCOCCSc1c(Br)c(O)c2nc3cccc(C)c3nc2c1Br,,2.35,3.13,,,,,,,,,,,,,,7.93,,,
c1ccc(CN(CCN(Cc2ccccn2)Cc2ccccn2)Cc2ccccn2)nc1,46.9,,,46.9,,,,,,250,>2000,,188,>2000,>2000,<= 1%,,46.9,500,MBEC [21]: >2000 µM
COc1cccc(OC)c1C(=O)N[C@@H]1C(=O)N2[C@@H]1SC(C)(C)[C@@H]2C(=O)O [METHICILLIN],,,,,,,,,,,,,,,,,,,,MIC (Staphylococcus aureus [14]): ≥ 37.5 µM; MIC (Staphylococcus aureus [15]): ≥ 37.5 µM; MIC (Staphylococcus aureus [17]): ≥ 37.5 µM; MIC (Staphylococcus aureus [19]): ≥ 37.5 µM
Oc1cc(Cl)cc2nc3ccccc3nc12,,18.8,> 50,,,,,,,,,,,,,,8.04,25,,Activity [23]: Active
CN[C@H](CC(C)C)C(=O)N[C@H]1C(=O)N[C@@H](CC(N)=O)C(=O)N[C@H]2C(=O)N[C@H]3C(=O)N[C@H](C(=O)N[C@H](C(=O)O)c4cc(O)cc(O)c4-c4cc3ccc4O)[C@H](O)c3ccc(c(Cl)c3)Oc3cc2cc(c3O[C@@H]2O[C@H](CO)[C@@H](O)[C@H](O)[C@H]2O[C@H]2C[C@](C)(N)[C@H](O)[C@H](C)O2)Oc2ccc(cc2Cl)[C@H]1O [VANCOMYCIN],,,,,,,,,,,,2,750,>2000,>2000,,,,11.7,MBEC (Staphylococcus aureus [24]): >2000 µM; MBEC [21]: >2000 µM
Cc1c(Br)ccc2nc3c(O)cc(Cl)cc3nc12,0.3,0.78,,2.35,6.25,3.27,> 100,> 200,> 200,18.8,[…],,,,,<= 1%,,,,
Cc1c(Br)ccc2nc3c(O)c(Br)c(Cl)c(Br)c3nc12,,0.1,≤ 0.05,0.05,,0.88,,> 200,> 200,75,75,,2.35,0.2,0.78,27%,,0.59,1.56,
Oc1cc(Cl)cc2nc3c(Cl)cc(Cl)cc3nc12,0.3,,,9.38,3.13,2.31,> 100,> 200,> 200,18.8,75,,,,,<= 1%,6.89,,,

# Source: ChEMBL document CHEMBL5154634, “A Modular Synthetic Route Involving N-Aryl-2-nitrosoaniline Intermediates Leads to a New Series of 3-Substituted Halogenated Phenazine Antibacterial Agents” (J Med Chem, 2021)
